{"source": "paper PMC10957407", "about": "(Food Chemistry: X, 2024)", "key": {"1-G12": {"system": "1-G12", "experiment": "icELISA with mAb 1-G12", "assay_type": "binding, Balb/c mice", "settings": "for CR: CR%=IC50 6-GG/IC50 test compound x100%", "summary_of_the_method": "(§1)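 Ascites-derived mAbs (caprylic acid–ammonium sulfate purified) from female Balb/c mice immunized with hapten–BSA. Plates coated with hapten–OVA in carbonate buffer (0.5 mol L−1, pH 9.6), blocked with 5% skim milk, washed with PBST, and detected with goat anti-mouse IgG-HRP; reaction stopped with 2 mol L−1 H2SO4. Analyte stocks (1 mg/mL, 70% methanol) were diluted in 10% methanol-PBS. IC50 values were fitted, and cross-reactivity was calculated for capsaicinoids, gingerol derivatives and eight other compounds.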"}, "1-F12": {"system": "1-F12", "experiment": "icELISA with mAb 1-F12", "assay_type": "binding, Balb/c mice", "settings": "for CR: CR%=IC50 6-GG/IC50 test compound x100%", "summary_of_the_method": "as §1"}, "1-D6": {"system": "1-D6", "experiment": "icELISA with mAb 1-D6", "assay_type": "binding, Balb/c mice", "settings": "for CR: CR%=IC50 6-GG/IC50 test compound x100%", "summary_of_the_method": "as §1"}, "6-AT6": {"system": "6-AT6", "experiment": "icELISA with mAb 6-AT6", "assay_type": "binding"}, "5-3H1": {"system": "5-3H1", "experiment": "icELISA with mAb 5-3H1", "assay_type": "binding"}, "4-AT4": {"system": "4-AT4", "experiment": "icELISA with mAb 4-AT4", "assay_type": "binding"}, "3-LD3": {"system": "3-LD3", "experiment": "icELISA with mAb 3-LD3", "assay_type": "binding"}, "2-LD2": {"system": "2-LD2", "experiment": "icELISA with mAb 2-LD2", "assay_type": "binding"}, "5-D8": {"system": "5-D8", "experiment": "icELISA with mAb 5-D8", "assay_type": "binding"}, "[1]": {"settings": "mAb 1-D6, specific evaluation (Table 1, Fig. 3C)"}, "[2]": {"settings": "mAb 1-G12, specific evaluation (Table 1, Fig. 3D)"}, "[3]": {"settings": "mAb 1-F12, specific evaluation (Table 1, Fig. 3B)"}}, "data": [{"smiles": "COc1cc(/C=C/C(=O)O)ccc1O", "note": "[Ferulic acid]", "values": [{"measurement": "CR", "setting": "1-G12; mAb 1-G12", "result": "<14.01", "unit": "%"}, {"measurement": "CR", "setting": "1-F12; mAb 1-F12", "result": "<12.66", "unit": "%"}, {"measurement": "IC50", "setting": "1-D6; [1]", "result": 1.92736, "unit": "µg/mL"}, {"measurement": "CR", "setting": "1-D6; mAb 1-D6", "result": 3.07, "unit": "%"}]}, {"smiles": "CCCCC[C@H](O)CC(=O)CCc1ccc(O)c(OC)c1", "note": "[Hapten 6-GG, 6-gingerol]", "values": [{"measurement": "IC50", "setting": "6-AT6; coating antigen Hapten 1-OVA", "result": ">4", "unit": "µg/mL"}, {"measurement": "IC50", "setting": "6-AT6; coating antigen Hapten 2-OVA", "result": ">4", "unit": "µg/mL"}, {"measurement": "IC50", "setting": "6-AT6; coating antigen Hapten 3-OVA", "result": ">4", "unit": "µg/mL"}, {"measurement": "IC50", "setting": "6-AT6; coating antigen Hapten 4-OVA", "result": ">4", "unit": "µg/mL"}, {"measurement": "IC50", "setting": "6-AT6; coating antigen Hapten 5-OVA", "result": 0.42562, "unit": "µg/mL"}, {"measurement": "IC50", "setting": "6-AT6; coating antigen Hapten 6-OVA", "result": ">4", "unit": "µg/mL"}, {"measurement": "IC50", "setting": "1-G12; coating antigen Hapten 1-OVA, mAb 1-G12", "result": 0.56059, "unit": "µg/mL"}, {"measurement": "IC50", "setting": "1-G12; coating antigen Hapten 2-OVA, mAb 1-G12", "result": ">4", "unit": "µg/mL"}, {"measurement": "IC50", "setting": "1-G12; coating antigen Hapten 3-OVA, mAb 1-G12", "result": ">4", "unit": "µg/mL"}, {"measurement": "IC50", "setting": "1-G12; coating antigen Hapten 4-OVA, mAb 1-G12", "result": 0.41084, "unit": "µg/mL"}, {"measurement": "IC50", "setting": "1-G12; coating antigen Hapten 5-OVA, mAb 1-G12", "result": 0.19553, "unit": "µg/mL"}, {"measurement": "IC50", "setting": "1-G12; coating antigen Hapten 6-OVA, mAb 1-G12", "result": 0.28444, "unit": "µg/mL"}, {"measurement": "IC50", "setting": "1-G12; [2]", "result": 0.56059, "unit": "µg/mL"}, {"measurement": "CR", "setting": "1-G12; mAb 1-G12", "result": 100.00, "unit": "%"}, {"measurement": "IC50", "setting": "5-3H1; coating antigen Hapten 1-OVA", "result": 0.03897, "unit": "µg/mL"}, {"measurement": "IC50", "setting": "5-3H1; coating antigen Hapten 2-OVA", "result": ">4", "unit": "µg/mL"}, {"measurement": "IC50", "setting": "5-3H1; coating antigen Hapten 3-OVA", "result": ">4", "unit": "µg/mL"}, {"measurement": "IC50", "setting": "5-3H1; coating antigen Hapten 4-OVA", "result": 1.06282, "unit": "µg/mL"}, {"measurement": "IC50", "setting": "5-3H1; coating antigen Hapten 5-OVA", "result": 0.67041, "unit": "µg/mL"}, {"measurement": "IC50", "setting": "4-AT4; coating antigen Hapten 1-OVA", "result": 0.00493, "unit": "µg/mL"}, {"measurement": "IC50", "setting": "4-AT4; coating antigen Hapten 2-OVA", "result": ">4", "unit": "µg/mL"}, {"measurement": "IC50", "setting": "4-AT4; coating antigen Hapten 3-OVA", "result": ">4", "unit": "µg/mL"}, {"measurement": "IC50", "setting": "4-AT4; coating antigen Hapten 4-OVA", "result": ">4", "unit": "µg/mL"}, {"measurement": "IC50", "setting": "4-AT4; coating antigen Hapten 5-OVA", "result": 0.48165, "unit": "µg/mL"}, {"measurement": "IC50", "setting": "3-LD3; coating antigen Hapten 2-OVA", "result": 1.82165, "unit": "µg/mL"}, {"measurement": "IC50", "setting": "3-LD3; coating antigen Hapten 3-OVA", "result": 2.18232, "unit": "µg/mL"}, {"measurement": "IC50", "setting": "3-LD3; coating antigen Hapten 4-OVA", "result": 0.27108, "unit": "µg/mL"}, {"measurement": "IC50", "setting": "2-LD2; coating antigen Hapten 1-OVA", "result": 0.02479, "unit": "µg/mL"}, {"measurement": "IC50", "setting": "2-LD2; coating antigen Hapten 2-OVA", "result": 1.43616, "unit": "µg/mL"}, {"measurement": "IC50", "setting": "2-LD2; coating antigen Hapten 3-OVA", "result": 0.00178, "unit": "µg/mL"}, {"measurement": "IC50", "setting": "2-LD2; coating antigen Hapten 4-OVA", "result": 0.00101, "unit": "µg/mL"}, {"measurement": "IC50", "setting": "1-F12; coating antigen Hapten 1-OVA, mAb 1-F12", "result": 0.50623, "unit": "µg/mL"}, {"measurement": "IC50", "setting": "1-F12; coating antigen Hapten 2-OVA, mAb 1-F12", "result": ">4", "unit": "µg/mL"}, {"measurement": "IC50", "setting": "1-F12; coating antigen Hapten 3-OVA, mAb 1-F12", "result": ">4", "unit": "µg/mL"}, {"measurement": "IC50", "setting": "1-F12; coating antigen Hapten 4-OVA, mAb 1-F12", "result": 0.40126, "unit": "µg/mL"}, {"measurement": "IC50", "setting": "1-F12; coating antigen Hapten 5-OVA, mAb 1-F12 (optimal combination)", "result": 0.12283, "unit": "µg/mL"}, {"measurement": "IC50", "setting": "1-F12; coating antigen Hapten 6-OVA, mAb 1-F12", "result": 0.63169, "unit": "µg/mL"}, {"measurement": "IC50", "setting": "1-F12; [3]", "result": 0.50623, "unit": "µg/mL"}, {"measurement": "CR", "setting": "1-F12; mAb 1-F12", "result": 100.00, "unit": "%"}, {"measurement": "IC50", "setting": "5-D8; coating antigen Hapten 1-OVA", "result": 0.02328, "unit": "µg/mL"}, {"measurement": "IC50", "setting": "5-D8; coating antigen Hapten 2-OVA", "result": ">4", "unit": "µg/mL"}, {"measurement": "IC50", "setting": "5-D8; coating antigen Hapten 3-OVA", "result": ">4", "unit": "µg/mL"}, {"measurement": "IC50", "setting": "5-D8; coating antigen Hapten 4-OVA", "result": 1.03007, "unit": "µg/mL"}, {"measurement": "IC50", "setting": "5-D8; coating antigen Hapten 5-OVA", "result": 1.03651, "unit": "µg/mL"}, {"measurement": "IC50", "setting": "1-D6; coating antigen Hapten 1-OVA, mAb 1-D6", "result": 0.05917, "unit": "µg/mL"}, {"measurement": "IC50", "setting": "1-D6; coating antigen Hapten 2-OVA, mAb 1-D6", "result": 1.14733, "unit": "µg/mL"}, {"measurement": "IC50", "setting": "1-D6; coating antigen Hapten 3-OVA, mAb 1-D6", "result": 0.02778, "unit": "µg/mL"}, {"measurement": "IC50", "setting": "1-D6; coating antigen Hapten 4-OVA, mAb 1-D6", "result": 0.29753, "unit": "µg/mL"}, {"measurement": "IC50", "setting": "1-D6; coating antigen Hapten 5-OVA, mAb 1-D6", "result": 0.13286, "unit": "µg/mL"}, {"measurement": "IC50", "setting": "1-D6; coating antigen Hapten 6-OVA, mAb 1-D6", "result": 0.15056, "unit": "µg/mL"}, {"measurement": "IC50", "setting": "1-D6; [1]", "result": 0.05917, "unit": "µg/mL"}, {"measurement": "CR", "setting": "1-D6; mAb 1-D6", "result": 100.00, "unit": "%"}]}, {"smiles": "COc1ccc(/C=C/C(=O)O)cc1O", "note": "[IsoFerulic acid]", "values": [{"measurement": "IC50", "setting": "1-G12; [2]", "result": ">4", "unit": "µg/mL"}, {"measurement": "CR", "setting": "1-G12; mAb 1-G12", "result": "<14.01", "unit": "%"}, {"measurement": "IC50", "setting": "1-F12; [3]", "result": ">4", "unit": "µg/mL"}, {"measurement": "CR", "setting": "1-F12; mAb 1-F12", "result": "<12.66", "unit": "%"}, {"measurement": "IC50", "setting": "1-D6; [1]", "result": 2.12807, "unit": "µg/mL"}, {"measurement": "CR", "setting": "1-D6; mAb 1-D6", "result": 2.78, "unit": "%"}]}, {"smiles": "COc1cc(/C=C/C(=O)O)ccc1O", "note": "[Trans-Ferulic acid]", "values": [{"measurement": "IC50", "setting": "1-G12; [2]", "result": ">4", "unit": "µg/mL"}, {"measurement": "CR", "setting": "1-G12; mAb 1-G12", "result": "<14.01", "unit": "%"}, {"measurement": "IC50", "setting": "1-F12; [3]", "result": ">4", "unit": "µg/mL"}, {"measurement": "CR", "setting": "1-F12; mAb 1-F12", "result": "<12.66", "unit": "%"}, {"measurement": "IC50", "setting": "1-D6; [1]", "result": ">4", "unit": "µg/mL"}, {"measurement": "CR", "setting": "1-D6; mAb 1-D6", "result": "<1.48", "unit": "%"}]}, {"smiles": "COc1cc(C(=O)O)ccc1O", "note": "[Vanillic acid]", "values": [{"measurement": "IC50", "setting": "1-G12; [2]", "result": ">4", "unit": "µg/mL"}, {"measurement": "CR", "setting": "1-G12; mAb 1-G12", "result": "<14.01", "unit": "%"}, {"measurement": "IC50", "setting": "1-F12; [3]", "result": ">4", "unit": "µg/mL"}, {"measurement": "CR", "setting": "1-F12; mAb 1-F12", "result": "<12.66", "unit": "%"}, {"measurement": "IC50", "setting": "1-D6; [1]", "result": 1.7172, "unit": "µg/mL"}, {"measurement": "CR", "setting": "1-D6; mAb 1-D6", "result": 3.45, "unit": "%"}]}, {"smiles": "COc1cc(C=O)ccc1O", "note": "[Vanillin]", "values": [{"measurement": "IC50", "setting": "1-G12; [2]", "result": ">4", "unit": "µg/mL"}, {"measurement": "CR", "setting": "1-G12; mAb 1-G12", "result": "<14.01", "unit": "%"}, {"measurement": "IC50", "setting": "1-F12; [3]", "result": ">4", "unit": "µg/mL"}, {"measurement": "CR", "setting": "1-F12; mAb 1-F12", "result": "<12.66", "unit": "%"}, {"measurement": "IC50", "setting": "1-D6; [1]", "result": 1.98161, "unit": "µg/mL"}, {"measurement": "CR", "setting": "1-D6; mAb 1-D6", "result": 2.99, "unit": "%"}]}]}
